This is one part of a sample in which hits are shown more often than they occur.
CHOP inhibitor: blocks CHOP induction under ER stress; AID 2732; inhibition, % at 10 µM; hit rate 3.8% among 220,000; CHO-K1 CHOP-promoter luciferase, tunicamycin-induced, 15-18 h;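 active = compounds that reduced the stress-induced luciferase reporter signal by more than about 70% of percent inhibition, limit read from the data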;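 also: 0% = tunicamycin plus vehicle and 100% = wells without tunicamycin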
UPR XBP1 act: adaptive UPR (XBP1) activation; CHO-XBP1 luciferase reporter, IRE1-XBP1 UPR activation, luminescence; percent of tunicamycin response, DMSO as zero; activation, % at 20 µM; hit rate 0.33% among 330,000; AID 463104;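 active = versus positive control, 20 µM dose yields 30% or more activation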;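 also: 100% = tunicamycin at 10 µg/mL and 0% = DMSO only wells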
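Material: CHO-XBP1 cells stably carrying IRE1-XBP1-driven luciferase reporter | Medium: F12 with 10% serum | Compound dosing: 20 µM single concentration, DMSO 1% | Incubation: Overnight seeding at 37 °C, 6 h compound treatment at 37 °C | Detection: Steady-Glo luminescence read | Read-out basis: % activation of reporter signal versus tunicamycin and DMSO controls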
T cruzi repl: blocks replication of Trypanosoma cruzi; T. cruzi beta-gal in NIH3T3, luminescence, 90 h; inhibition, % (no concentration beside the values); hit rate 1.4% among 300,000; AID 1885;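 active = mean inhibition across valid replicates above about 55%, limit read from the data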;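 also: signal also drops with host cell toxicity which is not excluded here; 0% = plate median of DMSO wells and 100% = zero luminescence signal; higher percent means less beta-gal luminescence so fewer parasites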
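compound dosing = single 50 nL compound addition per well in DMSO | material = NIH/3T3 host cells with β-galactosidase reporter T. cruzi | input = 5,000 host fibroblasts per well | timing = ≥90 h infection period, 3 h prior cell attachment | read-out basis = percent inhibition of parasite-derived β-gal signal | detection = GalScreen β-gal luminescence, detergent lysis, 60 min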
Lmaj promast: Leishmania major promastigote growth inhibition; Leishmania major promastigotes, resazurin fluorescence viability; inhibition, % at 10 µM; hit rate 9% among 200,000; AID 1063; in the data active = inhibition above about 50%;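 also: promastigotes grown with compound for 44 hours at 28 °C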
UPR CHOP act: activators of apoptotic arm of unfolded protein response (CHOP). hit rate 0.34% among 330,000. activation, % at 10 µM. CHO-CHOP luciferase reporter, UPR activation, luminescence; percent of tunicamycin response over DMSO baseline. AID 449763;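 active = at 10 µM dose, activation of 40% or more, normalized to positive control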;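 also: 100% = tunicamycin at 10 µg/mL and 0% = DMSO alone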
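Material: CHO-CHOP cells, stable luciferase reporter of PERK-eIF2a-CHOP signalling; quantity: 500 reporter cells seeded per well; buffer or medium: F12 medium containing 10% fetal bovine serum; compound: one dose, 10 µM in 0.5% DMSO; incubation: 6 h compound treatment, 37 °C; measured by: Steady-Glo luciferase luminescence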
Dynein cargo inh: dynein cargo transport inhibition; 3617.4 mouse cells, GR-EGFP nuclear translocation imaging; test concentration mostly 20 µM; stimulated with dexamethasone, 1 µM; hits give low values; z-score, hits read low; hit rate 0.47% among 220,000;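 active = plate z-score of nuclear minus cytoplasmic receptor signal below a set negative limit, without overly bright fluorescence or cell loss, cut at about -3.5 in these data, passing the limit was not always enough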;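 also: z-score of nuclear minus cytoplasmic ring GR-EGFP intensity difference per well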
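Medium: Induction medium lacking tetracycline, stripped serum | Probe or stimulus: 1.0 µM final dexamethasone stimulus | Schedule: 48 h induction, then 1 h compound, then 30 min agonist, 37 °C | Signal: Automated 10x imaging of fixed Hoechst-stained cells | Evaluation: Per-cell GR-EGFP intensity, nucleus versus surrounding cytoplasmic ring, well-averaged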
* hit, by the source's call; . = no result shown.

SMILES	CHOP inhibitor	UPR XBP1 act	T cruzi repl	Lmaj promast	UPR CHOP act	Dynein cargo inh
CCC(Cc1ccccc1)NC(=O)C1CCN(S(=O)(=O)c2c(C)noc2C)CC1 (stereo not drawn)	15	0	1	92*	0	-0.55
CCn1c(O)c(N=NC(=O)Cn2ccc(C(F)(F)F)n2)c2ccccc21	27	0	4	67*	-1	-0.027
CCOC(=O)C1CCN(C/C=C/c2ccccc2OC)CC1	-19	-1	8	78*	1	-0.94
Cc1ccc(/C=N/NC(=O)CNC(=O)c2cccc([N+](=O)[O-])c2C)o1	2	-3	-13	5	0	1.5
SC(COCc1ccccc1)CN1CCN(Cc2ccc3c(c2)OCO3)CC1 (stereo not drawn)	-23	3	55*	58*	-3	-0.1
CCN(CC)CCn1c2c(c(SCC(=O)NCc3ccccc3)nc1=O)CCC2	.	-1	-4	.	1	.
CCn1nnc(-c2ccccc2NS(=O)(=O)c2ccc(C(=O)OC)cc2)n1	-2	-3	2	-1	-3	-0.39
Cc1ccc(S(=O)(=O)N2CCOCC2)cc1NC(=O)CNCC1CCCCC1	25	-3	26	74*	1	0.18
CCO/C(=C/c1sc2ccc(OC)cc2[n+]1CCCS(=O)(=O)[O-])CC	-11	2	-7	-6	-1	-0.4
CN(c1ccccc1)S(=O)(=O)c1cccc(C(=O)Nc2ccc3c(c2)CCC3)c1	25	1	11	75*	2	0.24
Cn1c(N)c(C(=O)COC(=O)Cc2cccc(C(F)(F)F)c2)c(=O)n(C)c1=O	.	1	.	.	0	.
CC(C)NC(=O)Cn1c(SCC(=O)N2c3ccccc3CC2C)nc2ccccc21 (stereo not drawn)	56	2	9	13	-3	-0.43
Cc1cc(C)c2c(N)c(C(=O)Nc3c(C)n(C)n(-c4ccccc4)c3=O)sc2n1	.	0	-6	.	-2	.
Cc1ccc(NC(=O)CSc2ncc3ccccn23)cc1C	-17	1	11	-3	3	-0.24
CC(=O)Nc1sc2c(c1-c1nc3ccccc3s1)CCN(C(C)C)C2	-2	-6	.	100*	1	-1.3
O=C(N/N=C/c1ccccc1F)NC12CC3CC(CC(C3)C1)C2	.	4	57*	.	7	.
O=C(CC(c1ccccc1)c1cc(Br)ccc1O)NCc1ccco1 (stereo not drawn)	14	-2	2	99*	0	-1.2
CCOC(=O)c1cc2sc(C)cc2n1CC(=O)Nc1cccc(C)c1C	74*	-3	25	-6	2	0.88
CCCCCC(O)(CCCCC)C(=O)NNc1ccccc1	91*	-6	23	40	-1	1.5
CC(C)c1ccc(NC(=O)CCN2C(=O)[C@@H]3Cc4ccccc4CN3C2=O)cc1	.	-2	-2	.	-1	.
O=[N+]([O-])c1nn(-c2ccc3c(c2)OCCO3)n(O)c1=NCCCO	32	1	77*	72*	2	0.21
COc1cc(CN2CCCC(C(=O)Nc3cccc(-n4cccn4)c3)C2)ccc1F (stereo not drawn)	.	-3	61*	.	0	.
O=C(COC(=O)C1CC1)NC(=O)c1ccccc1	.	0	.	.	0	.
c1cn2c(NC3CCCCC3)c(-c3ccc(SC4CCCCC4)cc3)nc2cn1	.	4	48	.	2	.
CCCCN(CC)c1nc(-c2ccncc2)nc2ccccc12	80*	0	54	8	0	0.076
SMILES	CHOP inhibitor	UPR XBP1 act	T cruzi repl	Lmaj promast	UPR CHOP act	Dynein cargo inh
CC(C)(CO)C(O)C(=O)NCCCO (stereo not drawn)	.	-9	-18	.	3	.
O=C(COc1cccc(C(F)(F)F)c1)N1CCN(c2ccc(O)cc2)CC1	18	0	-6	11	0	-0.6
CN(CC(=O)Nc1ccccc1Cl)C(=O)COC(=O)CSc1ccc(Cl)cc1	.	-2	.	.	1	.
O=C(/C=C/c1ccc(O)cc1)c1ccc(NC2=C(N3CCCCC3)C(=O)c3ccccc3C2=O)cc1	44	2	17	99*	13	-2.3
CCc1c(C)sc(NC(=O)CC#N)c1C#N	23	-2	-15	66*	1	-0.2
COc1ccc(OC)c(CNS(=O)(=O)c2cc(CN3C(=O)c4cccnc4C3=O)ccc2OC)c1	.	-3	-5	.	-1	.
O=C(C1CCN(Cc2ccccc2O)CC1)N1CCN(Cc2ccc3c(c2)OCO3)CC1	.	-1	0	.	-1	.
CCCn1c(N2CCC(Cc3ccccc3)CC2)nc2c1c(=O)[nH]c(=O)n2C	50	5	18	20	0	-0.85
COc1ccc(CN(CC2CCC(C(=O)O)CC2)C(=S)Nc2ccc(C)c(Cl)c2)cc1 (stereo not drawn)	1	-2	58*	2	-1	-0.043
CC1(C)OC(=O)C(=CNC(=O)c2c(F)cccc2F)C(=O)O1	73*	-3	-20	-6	-3	1.2
CCOc1ccccc1CN1CCN(S(C)(=O)=O)CC1	17	-3	-7	82*	0	-1.1
O=C(Cn1nnc(-c2cccs2)n1)Nc1ccccc1C(F)(F)F	60	-5	-6	-4	-1	-0.087
CCCNC(=O)c1ccc2c(c1)nc(C)n2-c1cccc(Cl)c1	.	-2	5	.	2	.
CC[n+]1c(/C=C2/C=C(C)CC(C)C2)sc2ccccc21 (stereo not drawn)	53	-1	34	100*	2	-2.1
COc1ccc(/C(C)=N/NC(=O)c2cccc(S(=O)(=O)N3CCCC3)c2)c(O)c1	.	-1	61*	.	-1	.
COc1ccc(CNCc2ccc3ccccc3c2)c(OC)c1	.	-4	27	.	1	.
Cc1cc(NCc2ccccc2)nc(-c2ccccc2O)n1	79*	0	10	25	7	-1.6
